The species entered for assay [1] is Rattus norvegicus. In words: Antiallergic potency against IgE-mediated passive cutaneous anaphylaxis (PCA) in rats. The class given is functional. In short, it runs like this: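 Multiple-dose oral tests were run alongside aminophylline in female Sprague–Dawley rats (90–125 g). Bluing diameters were recorded 30 min after challenge, and activity was taken as the rightward shift of the antibody dose-response curve.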

Assay [2] is filed under the species Rattus norvegicus. Briefly: Antiallergic activity against IgE-mediated passive cutaneous anaphylaxis (PCA) in rats. The class given is functional. A digest of the protocol:
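Female Sprague–Dawley rats (90–125 g), fasted overnight, were sensitized with id injections of graded concentrations of IgE against egg albumin. Compound was given orally at 100 mg (base)/kg in 0.5% gum tragacanth to 4 rats, 1 h before challenge. Skin bluing diameters were read 30 min later, and the shift of the antibody dose-response curve to the right was expressed in multiples of antibody concentration.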

`CCNC(=O)Nc1ccnc(-c2cccnc2)n1` yielded a Potency in the assay filed under Rattus norvegicus [1] of 4.8. For the same compound, in the assay filed under Rattus norvegicus [2], the PCA shift was greater than 10.
With `CC(=O)C(=CNc1ccnc(-c2ccncc2)n1)C(C)=O`, in the assay listed under Rattus norvegicus [2], the PCA shift is reported as 5.6.
In the assay filed under Rattus norvegicus [1], `COC(=O)C(/C=N/c1ccnc(-c2cccnc2)n1)=C(\O)OC` had a Potency of 2.9. For the same compound, the PCA shift in the assay filed under Rattus norvegicus [2] is greater than 10.
Turning to `CCO/C(O)=C(\C=N\c1ccnc(-c2ccncc2)n1)C(C)=O`, the PCA shift in the assay filed under Rattus norvegicus [2] was 2.9.
Consider `CCOC(=O)C(/C=N/c1ccnc(-c2cccnc2)n1)=C(\O)OCC`, for which, in the assay filed under Rattus norvegicus [1], the Potency was determined as 0.8. Further, the PCA shift in the assay filed under Rattus norvegicus [2] is given as greater than 10.
Turning to `CN(C(=O)NC(C)(C)C)c1ccnc(-c2ccncc2)n1`, the PCA shift in the assay filed under Rattus norvegicus [2] was determined as 4.
As to `CC(C)(C)C(=O)Nc1ccnc(-c2ccncc2)n1`, the PCA shift in the assay filed under Rattus norvegicus [2] is on record as 4.2.
As for `CC(C)CC(=O)Nc1ccnc(-c2ccncc2)n1`, the PCA shift in the assay filed under Rattus norvegicus [2] is 5.
With `CCCCNC(=O)Nc1ccnc(-c2ccncc2)n1`, the Potency in the assay listed under Rattus norvegicus [1] worked out at 2.4. Further, the PCA shift in the assay listed under Rattus norvegicus [2] is recorded as greater than 10.
As to `CC1(C)OC(=O)C(/C=N/c2ccnc(-c3ccncc3)n2)=C(O)O1`, the PCA shift in the assay filed under Rattus norvegicus [2] was determined as 2.2.
Take `CN(C)c1ccnc(-c2ccncc2)n1`: the PCA shift in the assay listed under Rattus norvegicus [2] is reported as 1.5.
The same measure, in the same setting: the figure for `Cc1cc(O)nc(-c2ccncc2)n1` is 2.8.
In the case of `Cc1cnc(-c2ccncc2)nc1NC(=O)NC(C)(C)C`, the PCA shift in the assay filed under Rattus norvegicus [2] came to 3.5.
As to `Nc1ccnc(-c2cc[n+]([O-])cc2)n1`, the PCA shift in the assay listed under Rattus norvegicus [2] stood at 3.8.
The same measure, in the same setting: the value for `CCNc1ccnc(-c2ccncc2)n1` was 8.4.
Turning to `NC(=O)Nc1ccnc(-c2ccncc2)n1`, the PCA shift in the assay filed under Rattus norvegicus [2] came to 4.8.
On the same count and under the same terms, the value for `CCCCOC(=O)Nc1ccnc(-c2ccncc2)n1` was 3; that for `Nc1ccnc(-c2cccnc2)n1` was 4.2; that for `CCCNC(=O)Nc1ccnc(-c2ccncc2)n1` was greater than 10.
The same measure, in the same setting: the value for `CC(C)(C)NC(=O)Nc1ccnc(-c2ccccn2)n1` was 4.5.
Same read-out and setting: the value for `CC(=O)Nc1ccnc(-c2ccncc2)n1` was 1.7.
For `CC(C)(C)NC(=O)Nc1ccnc(-c2cccnc2)n1`, the PCA shift in the assay filed under Rattus norvegicus [2] is given as 5.8.
The same measure, in the same setting: the value for `CCO/C(O)=C(C#N)\C=N\c1ccnc(-c2ccncc2)n1` was 9.4.
In the assay listed under Rattus norvegicus [1], `CC(C)NC(=O)Nc1ccnc(-c2ccncc2)n1` registered a Potency of 2.4. Also, the PCA shift in the assay listed under Rattus norvegicus [2] is listed as greater than 10.
Turning to `CC(C)(C)CC(=O)Nc1ccnc(-c2ccncc2)n1`, the PCA shift in the assay listed under Rattus norvegicus [2] amounted to 2.2.
In the case of `CCO/C(O)=C(C#N)\C(C)=N\c1ccnc(-c2ccncc2)n1`, the PCA shift in the assay filed under Rattus norvegicus [2] turned out to be 5.
As for `CCCCNc1ccnc(-c2ccncc2)n1`, in the assay filed under Rattus norvegicus [2], the PCA shift is on record as 7.6.
Regarding `CCNC(=O)Nc1ccnc(-c2ccncc2)n1`, in the assay filed under Rattus norvegicus [1], the Potency came to 7. The PCA shift in the assay listed under Rattus norvegicus [2] is reported as greater than 10.
Regarding `CCCCNC(=O)Nc1ccnc(-c2cccnc2)n1`, the PCA shift in the assay listed under Rattus norvegicus [2] is 8.5.
As for `CCN(CC)C(=O)Nc1ccnc(-c2ccncc2)n1`, in the assay filed under Rattus norvegicus [2], the PCA shift worked out at 8.9.
Same read-out and setting: the figure for `CC(C)C(=O)Nc1ccnc(-c2ccncc2)n1` is 2.3.
`CC(C)NC(=O)Nc1ccnc(-c2cccnc2)n1` displayed a Potency in the assay listed under Rattus norvegicus [1] of 1.6. Besides, the PCA shift in the assay filed under Rattus norvegicus [2] is given as greater than 10.
With `CC(C)(C)NC(=O)Nc1ccnc(-c2cc[n+]([O-])cc2)n1`, the PCA shift in the assay filed under Rattus norvegicus [2] was found to be 1.5.
In the assay filed under Rattus norvegicus [1], `CC(C)(C)NC(=O)Nc1ccnc(-c2ccncc2)n1` displayed a Potency of 3.9. Besides, the PCA shift in the assay listed under Rattus norvegicus [2] was greater than 10.
Consider `Nc1ccnc(-c2ccccn2)n1`, for which the PCA shift in the assay listed under Rattus norvegicus [2] amounted to 2.5.
Same read-out and setting: the figure for `CC(C)(C)Nc1ccnc(-c2ccncc2)n1` is 1.5.
Same read-out and setting: the value for `CC(C)(C)OC(=O)Nc1ccnc(-c2ccncc2)n1` was 1.6; that for `CCN(CC)c1cc(C)nc(-c2ccncc2)n1.Cl.Cl` was 2.2.
Still for that read-out and setting: the value for `Cc1cc(N(C)C)nc(-c2ccncc2)n1.Cl.Cl` was 5; that for `CCCCN(C(=O)NC(C)C)c1ccnc(-c2ccncc2)n1.CS(=O)(=O)O.CS(=O)(=O)O` was 4.2; that for `CCC(CC)NC(=O)Nc1ccnc(-c2ccncc2)n1.CS(=O)(=O)O.CS(=O)(=O)O` was 6.4.
Consider `CS(=O)(=O)O.CS(=O)(=O)O.Cc1cc(NN)nc(-c2ccncc2)n1`, for which the PCA shift in the assay filed under Rattus norvegicus [2] amounted to 2.
`CC(C)NC(=O)Nc1ccnc(-c2cc[n+]([O-])cc2)n1.CS(=O)(=O)O.CS(=O)(=O)O` returned a Potency in the assay filed under Rattus norvegicus [1] of 1.8. The PCA shift in the assay filed under Rattus norvegicus [2] is 5.4.
Turning to `CCOC(=O)C(/C=N/c1ccnc(-c2ccccn2)n1)=C(\O)OCC.CS(=O)(=O)O`, the PCA shift in the assay listed under Rattus norvegicus [2] was 4.1.
On the same count and under the same terms, the value for `Cc1cc(N(CCO)CCO)nc(-c2ccncc2)n1` was 6.3.
In turn, `CNC(=O)Nc1ccnc(-c2ccncc2)n1` registered a Potency in the assay listed under Rattus norvegicus [1] of 3.8. Further, the PCA shift in the assay listed under Rattus norvegicus [2] is on record as greater than 10.
Take `CC(C)(CO)NC(=O)Nc1ccnc(-c2ccncc2)n1`: the Potency in the assay filed under Rattus norvegicus [1] stood at 1. Further, the PCA shift in the assay filed under Rattus norvegicus [2] was greater than 10.
For the compound `Nc1ccnc(-c2ccncc2)n1`, the PCA shift in the assay filed under Rattus norvegicus [2] is recorded as 8.6.
In the case of `CCOC(=O)C(/C=N/c1cc(C)nc(-c2ccncc2)n1)=C(/O)OCC`, the PCA shift in the assay listed under Rattus norvegicus [2] is given as 7.8.
On to `CCCCCC(=O)Nc1ccnc(-c2ccncc2)n1`, for which the PCA shift in the assay listed under Rattus norvegicus [2] came out at 7.
As to `CC(C)(C)CNC(=O)Nc1ccnc(-c2ccncc2)n1`, the PCA shift in the assay filed under Rattus norvegicus [2] worked out at 2.2.
Same read-out and setting: the figure for `CNc1ccnc(-c2ccncc2)n1` is 7.4.
For the compound `CCOC(=O)C(/C=N/c1ccnc(-c2ccncc2)n1)=C(\O)OCC`, in the assay filed under Rattus norvegicus [1], the Potency came to 2.4. The PCA shift in the assay listed under Rattus norvegicus [2] is greater than 10.
For `CNc1cc(C)nc(-c2ccncc2)n1`, the PCA shift in the assay listed under Rattus norvegicus [2] worked out at 4.9.
Still for that read-out and setting: the value for `Cc1cc(Cl)nc(-c2ccncc2)n1` was 1.4.
As for `COC(=O)C(/C=N/c1ccnc(-c2ccncc2)n1)=C(\O)OC`, the Potency in the assay filed under Rattus norvegicus [1] worked out at 5.8. Also, the PCA shift in the assay filed under Rattus norvegicus [2] was greater than 10.
As to `CC(C)Nc1ccnc(-c2ccncc2)n1`, the PCA shift in the assay listed under Rattus norvegicus [2] turned out to be 9.
Still for that read-out and setting: the value for `Cc1cc(NC(=O)NC(C)(C)C)nc(-c2ccncc2)n1` was 3.2; that for `CC(C)NC(=O)N(C)c1ccnc(-c2ccncc2)n1` was greater than 10; that for `Cc1cc(N)nc(-c2ccncc2)n1` was 10.2.

These data come from ChEMBL document CHEMBL1122094, “Novel orally active inhibitors of passive cutaneous anaphylaxis in rats: N-[2-(4-pyridinyl)-4-pyrimidinyl]ureas and dialkyl [[[2-(4-pyridinyl)-4-pyrimidinyl]amino]methylene]malonates” (1982).
